Bioassay records (PubChem BioAssay)
An excerpt weighted towards active compounds, which were near 2.9% of everything screened.
PAX8 inh HTS = inhibitors of PAX8 transcriptional activity in RMG-I cells. RMG-I TPO-luciferase reporter, SteadyGlo, 24 h. hit rate 1.2% among 360,000. inhibition, % at 12.6 µM;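 active = mean replicate inhibition at least 60% with every replicate also reaching 60%; inconclusive = only one of the two criteria is met; inactive = mean below 60% and not all replicates reaching 60%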;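 also: luciferase light reporting Pax8 driven TPO promoter activity; plate controls were median of neutral control wells for no effect and mitoxantrone controls for full effect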
dFosB activator = activators of mouse delta FosB homodimer; P13346; purified delta FosB, TAMRA-CDK5 oligo fluorescence polarization; percent of positive-control signal above neutral wells; activation, % at 25 µM; hit rate 0.99% among 340,000; AID 493131;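 active = mean activation above about 17%, with every replicate also reaching it, limit read from the data, passing the limit was not always enough; inconclusive = only one of the two conditions met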
Target sequence (P13346 whole entry, looked up): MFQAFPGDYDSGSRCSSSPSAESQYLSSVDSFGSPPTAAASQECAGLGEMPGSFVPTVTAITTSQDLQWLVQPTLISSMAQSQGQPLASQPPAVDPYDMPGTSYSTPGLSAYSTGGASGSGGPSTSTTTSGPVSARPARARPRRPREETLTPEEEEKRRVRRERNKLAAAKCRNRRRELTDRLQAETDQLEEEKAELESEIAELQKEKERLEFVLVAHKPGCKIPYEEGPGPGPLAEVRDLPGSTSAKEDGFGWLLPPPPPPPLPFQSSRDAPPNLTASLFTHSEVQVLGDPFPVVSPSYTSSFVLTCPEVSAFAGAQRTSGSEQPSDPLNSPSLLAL
CDK5 p35 inh = blocks human CDK5/p35 kinase activity | Q00535+Q15078 | inhibition, % at 10 µM | hit rate 0.01% among 330,000 | Recombinant CDK5/p35, ADP-Glo luminescence, 60 min;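 active = highest replicate inhibition of at least 50% and at least 75% of replicates reaching 50%; inconclusive = only one of the two criteria met; inactive = both criteria failed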;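 also: plate controls were DMSO neutral control for no effect and GW8510 at 10 µM for full effect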
Env fusion inh = inhibitors of HIV Env-mediated cell fusion | inhibition, % at 12.3 µM | AID 651610 | HeLa-JRFL Env/CEM21 cell fusion, luciferase | hit rate 1.1% among 360,000;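 active = mean replicate inhibition score of at least 50 and every replicate individually at or above 50; inconclusive = only one of the two criteria met; inactive = mean below 50 and not all replicates reaching 50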;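 also: 0% = plate neutral controls and 100% = maraviroc near 300 nM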
Cneo AK release = causes C. neoformans cell lysis; lysis activity, % at 15 µM; adenylate kinase release luminescence, 4 h; normalised: neutral wells 0, clomiphene wells 100; hit rate 0.2% among 360,000; AID 651654;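 active = mean lysis activity across replicates of at least 80%, whatever share of replicates individually reach that level; inactive = mean lysis activity below 80%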
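Schedule: static 4 h at 37 °C with compound, 1 h detection; system: C. neoformans cells; benchmarks: Clomiphene as positive control; buffer or medium: fresh YPD medium; measure: luminescence rise reflecting yeast cell lysis; measured by: luminescent adenylate kinase detection reagent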
GSIS activator = GLuc luminescence reporter in INS-1E cells, primary screen for activators of glucose-dependent secretion of insulin; INS-1E GLuc reporter insulin secretion, 2-3 h; activation, % at 16.6 µM; hit rate 0.61% among 370,000;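 active = lowest replicate activation of at least 40%, so every replicate reaches that level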;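 also: 0% = median of neutral control wells and 100% = median of IBMX positive control wells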
* hit, by the source's call; ? = inconclusive; . = not tested or not shown; ! = a repeat was not active; [ ] = dose if it differs, or a comment.

SMILES	PAX8 inh HTS	dFosB activator	CDK5 p35 inh	Env fusion inh	Cneo AK release	GSIS activator
COc1cccc(S(=O)(=O)N2C[C@@H](O)COC[C@H]3O[C@H](CC(=O)Nc4ccccc4)CC[C@@H]32)c1	4	.	.	5[16.7 µM]	112*	-1
Cc1nn(Cc2ccc(Cl)cc2)c(=O)n1N(C)c1ncc(C(F)(F)F)cc1Cl	.	-10	1	.	-1	.
CC1=CC(c2ccccc2)n2nc(NC(=O)CCCC(=O)O)nc2N1 (stereo not given)	0	-3	-1	4	-3	8
COc1ccc(NC(=O)N(C)C[C@@H]2Oc3cc(C#CCC(C)C)ccc3S(=O)(=O)N([C@@H](C)CO)C[C@@H]2C)cc1	65*	.	.	.	-7	-25
COc1ccc2c3c([nH]c2c1)[C@H](CO)N(C(=O)Nc1ccc(F)cc1)CC31CN(C(=O)Cc2ccccc2)C1	.	.	.	.	.	-14
C[C@H]1CN([C@@H](C)CO)C(=O)c2cc(NC(=O)Nc3ccccc3)ccc2O[C@H]1CN(C)Cc1ccc(C(=O)O)cc1	-1	.	.	.	-1	19
COCc1cn(CC[C@@H]2CC[C@@H](NC(=O)Nc3c(C)noc3C)[C@@H](CO)O2)nn1	-6	.	.	-5[16.7 µM]	56	4
COc1ccc(S(=O)(=O)N(C)C[C@@H]2Oc3c(NC(=O)C4CC4)cccc3C(=O)N([C@@H](C)CO)C[C@H]2C)cc1	.	.	.	8[16.7 µM]	5	-2
CN1CCN(C(=O)C[C@@H]2C[C@H]3c4cc(NC(=O)CC5CC5)ccc4O[C@H]3[C@H](CO)O2)CC1	.	.	.	.	-3	-3
C[C@H](CO)N1C[C@H](C)[C@H](CN(C)C(=O)Nc2cccc3ccccc23)Oc2ncc(-c3ccc(F)cc3)cc2C1=O	16	.	.	39*[16.7 µM]	13	-34
COc1ccc2c3c(n(C)c2c1)[C@@H](CO)N(Cc1ccc(F)cc1)CC31CN(CC2CCOCC2)C1	.	.	.	.	.	-1
CCNC(=O)C[C@H]1CC[C@@H](NC(=O)C2CCC2)[C@H](CO)O1	.	.	.	3[16.7 µM]	-6	10
Cc1nc2ccccc2nc(C)c1=NOCc1cccc(Cl)c1	26	-11	0	69*	1	.
COCC(=O)N1CC2(C1)[C@H](c1ccc(-c3ccc(F)cc3)cc1)[C@@H](CO)N2C(=O)C1CC1	5	.	.	.	.	-5
Cc1cc(NS(=O)(=O)c2ccc(NC(=O)C(C)Oc3ccccc3Cl)cc2)no1 (stereo not given)	-5	0	-1	.	3	59*
COC(=O)[C@]1(C)N[C@H](CN(C)S(=O)(=O)c2ccccc2)[C@@H]2C(=O)N(Cc3ccccc3)C(=O)[C@@H]21	11	-1	2	5	1	1
C[C@@H]1CN([C@@H](C)CO)C(=O)c2cc(C#Cc3ccccc3F)cnc2O[C@H]1CN(C)C(=O)C1CC1	.	.	.	3[16.7 µM]	3	-2
NCc1cc2c3c(c1)CCCN3CCC2	14	40*	1	11	0	9
C[C@@H]1CN([C@H](C)CO)S(=O)(=O)c2ccc(-c3ccccc3)cc2O[C@H]1CN(C)Cc1ccccc1	.	.	.	55*[16.7 µM]	.	-5
COc1cccc2sc(Nc3nc4ccc(NC(C)=O)cc4s3)nc12	0	35*	0	0	.	6
Nc1ccn(C2OC(COC(=O)C34CC5CC(CC(C5)C3)C4)C(O)C2O)c(=O)n1 (stereo not given)	11	0	1	68*	.	.
O=C(C1CCCC1)N1CC2(C1)[C@@H](c1ccccc1)[C@@H](CO)N2CC1CCCC1	.	.	.	.	.	-31
COc1ccc(CCNC(=O)CSC(=O)c2ccccc2)cc1OC	12	-3	1	-12	.	46*
Cc1ccccc1-c1nc(-c2ccc(NC(=O)c3ccc4c(c3)OCO4)cc2)no1	.	-6	-2	38	-1	.
CO[C@H]1CN(C)C(=O)c2ccc(NC(=O)C3CC3)cc2OC[C@@H](C)N(CCc2ccccc2)C[C@@H]1C	9	.	.	-12[16.7 µM]	-2	-17
SMILES	PAX8 inh HTS	dFosB activator	CDK5 p35 inh	Env fusion inh	Cneo AK release	GSIS activator
Cc1nnc(SCC(=O)Nc2cc(Cl)ccc2Cl)n1CC1CCCO1 (stereo not given)	-10	1	0	8	3	73*
C=C(C)c1nc(Oc2ccccc2)nc(Oc2ccccc2)n1	97*	-3	-1	4	.	.
CCCCNc1ccc(C(F)(F)F)cc1S(=O)(=O)NCCc1ccc(F)cc1	58	-2	-2	72*	0	33
CCN(CC)C(=O)c1ccccc1NS(=O)(=O)c1ccc(C)cc1	.	2	0	-2	-1	43*
C(=C\c1ccc(C2[C@@H]3CN(Cc4nccs4)C[C@H]2N3)cc1)/c1ccccc1 (stereo not given in full)	-74	.	.	.	.	132*!
COc1ccc(CN(C(=O)c2nsc(Cl)c2Cl)C(C(=O)NC2CCCC2)c2ccc(C)cc2)cc1 (stereo not given)	1	-3	-1	39	.	-9
C[C@H](CO)N1C[C@H](C)[C@H](CN(C)C(=O)Nc2ccc3c(c2)OCO3)Oc2cc(C#Cc3cccnc3)ccc2S1(=O)=O	-5	.	.	-2[16.7 µM]	11	-1
CCN(CC)c1ccc(/C=N/NC(=O)Nc2ccccc2)cc1	-123	-10	-4	-52	.	-9
COc1ccc(S(=O)(=O)Nc2ccc3c(c2)CC(=O)N([C@@H](C)CO)C[C@@H](C)[C@H](CN(C)Cc2ccc(-c4ccccc4)cc2)O3)cc1	95*	.	.	45[16.7 µM]	1	6
O=c1c2cc(F)ccc2sn1-c1ccccc1Cl	4	.	.	22	-3	202*
C[C@@H]1CCCCO[C@H](CN(C)Cc2ccc(Cl)c(Cl)c2)[C@H](C)CN([C@@H](C)CO)C(=O)c2cc(NC(=O)c3ccccc3)ccc2O1	22	.	.	-3[16.7 µM]	1	-19
C[C@@H]1CN([C@@H](C)CO)S(=O)(=O)c2ccc(/C=C/c3ccccc3)cc2O[C@@H]1CN(C)C(=O)C1CC1	.	.	.	55*[16.7 µM]	-2	-46
C[C@H](CO)N1C[C@H](C)[C@@H](CN(C)Cc2ccc(C(F)(F)F)cc2)Oc2ccc(NC(=O)Cc3ccccc3)cc2C1=O	12	.	.	-1[16.7 µM]	-2	-21
COC(=O)C1=C(C)N(Cc2ccccc2)C(=O)N[C@H]1c1ccccc1	-8	-4	0	.	0	.
c1ccc2c(NCCc3c[nH]c4ccccc34)c3ccccc3nc2c1	-15	123*	1	-13	2	-16
COc1ccc(C2CC(c3ccccc3)=NN2C(=O)COC(=O)c2cccnc2Cl)cc1 (stereo not given)	0	0	1	-19	.	-24
CCOc1cc(NC(=O)c2ccco2)c(OCC)cc1NC(=O)c1cc(OC)c(OC)c(OC)c1	39	-9	0	12	-1	45*
